Assay results published in ChEMBL document CHEMBL1157908, “Macrocyclic pyridyl polyoxazoles: selective RNA and DNA G-quadruplex ligands as antitumor agents” (J Med Chem, 2010).

Columns and labels:
[1] = Cytotoxicity against human RPMI8402 cells by MTA assay; assay type: functional, cell-based; conditions: RPMI 8402
Outline: (§1)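 MTT microtiter assay. Cells were kept at 37 °C in 5% CO2 in RPMI with 10% heat-inactivated FBS, 2 mM L-glutamine and penicillin/streptomycin. Continuous exposure to a range of drug concentrations for four days, then MTT read-out. Drug-free control included. IC50 from at least two assays, each in six replicate wells.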

[2] = Cytotoxicity against human KBV1 cells expressing MDR1 by MTA assay; assay type: functional, cell-based; conditions: KB-V1; outline: as §1
[3] = Cytotoxicity against wild type human KB3-1 cells by MTA assay; assay type: functional, cell-based; conditions: KB 3-1; outline: as §1
[4] = Cytotoxicity against human KBH5.0 cells expressing efflux transporter BCRP by MTA assay; assay type: functional, cell-based; conditions: KBH5.0 cell; outline: as §1
[5] = tested on: MDA-MB-435; experiment: Antitumor activity against human MDA-MB-435 cells xenografted in NCR nu/nu mouse assessed as tumor volume at an escalating dose of 25 to 42 mg/kg, ip administered on day 10 post-implantation followed by subsequent dose regimen of 3 times a week on alternative days for 3 weeks measured after 35 days (RVb = > 1350 mm'3); assay type: functional; conditions: dose mg/kg 25-42; route intraperitoneal
Outline: (§2)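 Female NCR/NU NU mice, about 9 weeks old. Inoculated sc on the right flank with 1.5×10^6 MDA-MB-435 cells in 0.1 mL RPMI 1640. Groups of seven matched by tumor volume. Given ip 3× weekly on alternate days in escalating weekly doses. Control received 150 μl 10 mM citrate. Tumor volume (l × w^2)/2 measured by microcaliper at least twice weekly. % T/C = treated/control mean volume.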

[6] = tested on: Nucleic Acid; experiment: Thermal stabilization of human G-quadruplex d[T2G3(T2AG3)3A] DNA assessed as change in transition temperature at 20 uM after 4 hrs by temperature-dependent spectrophotometry in presence of 150 mM K+ ions; assay type: nucleic-acid assay
Outline: (§3)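 UV melting in 1 cm quartz cells. Sample held 5 μM strand of hTel DNA 24mer or AurA RNA 22mer, with ligand at 20 μM. Buffer 10 mM potassium phosphate pH 7.5 plus 132 mM KCl (150 mM K+ total). Nucleic acids preheated at 90 °C for 5 min and slowly cooled over 4 hr before use. AurA transition followed at 295 nm.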

[7] = tested on: Nucleic Acid; experiment: Thermal stabilization of r[AG4CG2CUG2UCG2AGUG2C] sequence of quadruplex RNA assessed as change in transition temperature at 20 uM after 4 hrs by temperature-dependent spectrophotometry in presence of 150 mM K+ ions; assay type: nucleic-acid assay; outline: as §3
[8] = tested on: Mus musculus; experiment: (§4) Toxicity in NCR nu/nu mouse xenografted with human MDA-MB-435 cells assessed as average body weight at an escalating dose of 25 to 42 mg/kg, ip administered on day 10 post-implantation followed by subsequent dose regimen of 3 times a week on alternative days for 3 weeks measured on day 17 (RVb = 22 +/- 1.8 g); assay type: organism-based; parameters: dose 25-42 mg/kg, route intraperitoneal; conditions: in vivo, 504 h
Outline: (§5)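 Female NCR/NU NU mice with sc MDA-MB-435 flank xenografts. Seven mice dosed ip 3× weekly on alternate days, escalating weekly from 25 through 32 to 42 mg/kg. Controls received 150 μl 10 mM citrate. Individual body weights taken at least twice weekly. Average ± standard deviation given for days 17, 24, 31 and 35.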

[9] = tested on: Mus musculus; experiment: as §4, with “31” for “17”, “23.9” for “22”, “1” for “1.8”; assay type: organism-based; parameters: dose 25-42 mg/kg, route intraperitoneal; conditions: in vivo, 504 h; outline: as §5
[10] = tested on: Mus musculus; experiment: as §4, with “35” for “17”, “24.6” for “22”, “1.3” for “1.8”; assay type: organism-based; parameters: dose 25-42 mg/kg, route intraperitoneal; conditions: in vivo, 504 h; outline: as §5
[11] = tested on: Nucleic Acid; experiment: Thermal stabilization of […] poly(rA).poly(rU) duplex RNA assessed as change in transition temperature at 15 uM after 4 hrs by temperature-dependent spectrophotometry in presence of 150 mM K+ ions; assay type: nucleic-acid assay
[12] = tested on: Nucleic Acid; experiment: Thermal stabilization of Salmon testes duplex DNA assessed as change in transition temperature at 15 uM after 4 hrs by temperature-dependent spectrophotometry in presence of 150 mM K+ ions; assay type: nucleic-acid assay; conditions: Salmonidae
Outline: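 Salmon testes duplex DNA at 30 μM base pair with ligand at 15 μM. Buffer 10 mM potassium phosphate pH 7.5 with 132 mM KCl (150 mM K+). DNA preheated at 90 °C for 5 min and cooled slowly over 4 hr. Temperature-dependent absorbance recorded in 1 cm quartz cells.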

[13] = tested on: MDA-MB-435; experiment: Antitumor activity against human MDA-MB-435 cells xenografted in NCR nu/nu mouse at an escalating dose of 25 to 42 mg/kg, ip administered on day 10 post-implantation followed by subsequent dose regimen of 3 times a week on alternative days for 3 weeks measured after 35 days relative to control; assay type: functional; conditions: dose mg/kg 25-42; route intraperitoneal; outline: as §2
[14] = tested on: Mus musculus; experiment: as §4, with “24” for “17”, “22.5” for “22”, “1.5” for “1.8”; assay type: organism-based; parameters: dose 25-42 mg/kg, route intraperitoneal; conditions: in vivo, 504 h; outline: as §5
[15] = tested on: MDA-MB-435; experiment: Antitumor activity against human MDA-MB-435 cells xenografted in NCR nu/nu mouse at 20 mg/kg, ip administered 3 times a week for 4 weeks measured after 35 days post-implantation relative to control; assay type: functional; conditions: route intraperitoneal
Outline: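 Female NCR/NU NU mice bearing sc flank MDA-MB-435 xenografts (1.5×10^6 cells), groups matched by tumor volume. Eight mice dosed ip at 20 mg/kg, 3× weekly for four weeks from day 0. Tumor volume (l × w^2)/2 measured by caliper at least twice weekly. % T/C = average treated volume over citrate-control volume.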

[16] = tested on: Mus musculus; experiment: Toxicity in NCR nu/nu mouse xenografted with human MDA-MB-435 cells assessed as average body weight at 20 mg/kg, ip administered 3 times a week for 4 weeks measured on day 31 (RVb = 23.9 +/- 1 g); assay type: organism-based; parameters: dose 20 mg/kg, route intraperitoneal; conditions: in vivo, 672 h
[17] = tested on: MIA PaCa-2; experiment: Cytotoxicity against human MIAPaCa2 cells; assay type: functional, cell-based

| SMILES | IC50 [1] [µM] | IC50 [2] [µM] | IC50 [3] [µM] | IC50 [4] [µM] | other results |
| --- | --- | --- | --- | --- | --- |
| O=C1NCc2cc(Br)cc(c2)CNC(=O)c2coc(n2)-c2coc(n2)-c2cccc(n2)-c2nc(co2)-c2nc1co2 | 0.3 | > 10 | 0.06 | 1 |  |
| O=C1NCc2cc(Br)cc(c2)CNC(=O)c2coc(n2)-c2coc(n2)-c2cc(OCCCN3C(=O)c4ccccc4C3=O)cc(n2)-c2nc(co2)-c2nc1co2 | 1 | > 10 | 1 | > 10 |  |
| O=C1NCc2cc(Br)cc(c2)CNC(=O)c2coc(n2)-c2coc(n2)-c2cc(Br)cc(n2)-c2nc(co2)-c2nc1co2 | > 10 | > 10 | > 10 | > 10 |  |
| CN(C)CCc1cc2cc(c1)CNC(=O)c1coc(n1)-c1coc(n1)-c1cccc(n1)-c1nc(co1)-c1nc(co1)C(=O)NC2 | 0.18 | > 10 | 0.04 | 0.55 | Activity [5]: <400 mm3; deltaT [6]: 20.5 °C; deltaT [7]: 37 °C; Activity [8]: 19.7 g; Activity [9]: 20.9 g; Activity [10]: 21.2 g; deltaT [11]: 0.5 °C; deltaT [12]: 0 °C; T/C [13]: 27.7%; Activity [14]: 20.2 g |
| O=C1NCc2cccc(c2)CNC(=O)c2coc(n2)-c2csc(n2)-c2cccc(n2)-c2nc(co2)-c2nc1co2 | 1 | > 10 | 0.26 | > 10 |  |
| O=C(NCCc1cc2cc(c1)CNC(=O)c1coc(n1)-c1coc(n1)-c1cc(Br)cc(n1)-c1nc(co1)-c1nc(co1)C(=O)NC2)OCc1ccccc1 | 1 | > 10 | 0.6 | > 10 |  |
| O=C1NCc2cccc(c2)CNC(=O)c2coc(n2)-c2coc(n2)-c2cccc(n2)-c2nc(co2)-c2nc1co2 | 1.05 | 4.5 | 1.2 | 1.5 | deltaT [6]: 7.5 °C; deltaT [11]: 0 °C; deltaT [12]: 0 °C |
| O=C(NCCc1cc2cc(c1)CNC(=O)c1coc(n1)-c1coc(n1)-c1cc(OCCCN3C(=O)c4ccccc4C3=O)cc(n1)-c1nc(co1)-c1nc(co1)C(=O)NC2)OCc1ccccc1 | > 10 | > 10 | > 10 | > 10 |  |
| O=C1NCc2cccc(c2)CNC(=O)c2coc(n2)-c2coc(n2)-c2cc(OCCCN3C(=O)c4ccccc4C3=O)cc(n2)-c2nc(co2)-c2nc1co2 | 4.5 | > 10 | 0.4 | > 10 |  |
| NCCc1cc2cc(c1)CNC(=O)c1coc(n1)-c1coc(n1)-c1cccc(n1)-c1nc(co1)-c1nc(co1)C(=O)NC2 | 0.09 | > 10 | 0.03 | 0.14 | deltaT [6]: 21 °C; deltaT [11]: 0.5 °C; deltaT [12]: 0 °C |
| O=C1NCc2cccc(c2)CNC(=O)c2coc(n2)-c2csc(n2)-c2cccc(n2)-c2nc(cs2)-c2nc1co2 | > 10 | > 10 | > 10 | > 10 | deltaT [6]: 0 °C; deltaT [11]: 0 °C; deltaT [12]: 0 °C |
| O=C(NCCc1cc2cc(c1)CNC(=O)c1coc(n1)-c1coc(n1)-c1cccc(n1)-c1nc(co1)-c1nc(co1)C(=O)NC2)OCc1ccccc1 | 0.12 | > 10 | 0.12 | > 10 |  |
| CCc1c2c(nc3ccc(OC(=O)N4CCC(N5CCCCC5)CC4)cc13)-c1cc3c(c(=O)n1C2)COC(=O)[C@]3(O)CC [IRINOTECAN] |  |  |  |  | T/C [15]: 6.1%; Activity [16]: 18.4 g |
| O=C1NCc2cc(CCNC(=O)C(F)(F)F)cc(c2)CNC(=O)c2coc(n2)-c2coc(n2)-c2cccc(n2)-c2nc(co2)-c2nc1co2 | 0.17 | > 10 | 0.07 | > 10 |  |
| O=C1NCc2cccc(c2)CNC(=O)c2coc(n2)-c2coc(n2)-c2cc(Br)cc(n2)-c2nc(co2)-c2nc1co2 | 0.3 | 2 | 0.15 | 1 |  |
| NCCCOc1cc2nc(c1)-c1nc(co1)-c1nc(co1)C(=O)NCc1cccc(c1)CNC(=O)c1coc(n1)-c1coc-2n1 | 5 | > 10 | 3 | > 10 |  |
| O=C1NCc2cccc(n2)CNC(=O)c2coc(n2)-c2coc(n2)-c2cccc(n2)-c2nc(co2)-c2nc1co2 | > 5 | > 5 | > 5 | > 5 |  |
| CC(C)[C@@H]1NC(=O)c2coc(n2)-c2coc(n2)-c2coc(n2)[C@H](C(C)C)NC(=O)c2coc(n2)-c2coc(n2)-c2coc1n2 [HEXAOXAZOLE DIVALINE] | 0.6 | 8.5 | 0.4 | 0.5 | IC50 [17]: 0.5 µM |
| O=C1NCCNCCNC(=O)c2coc(n2)-c2coc(n2)-c2cccc(n2)-c2nc(co2)-c2nc1co2 | > 10 | > 10 | 4 | > 10 |  |
